Experiments:
HepG2 [1] = test: Induction of apoptosis in human HepG2 cells assessed as early apoptotic cells at 200 nM after 48 hrs by annexin-V-FITC and propidium iodide staining based flow cytometry (reference value: 3.63%); format: functional
Procedure, shortened: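 HepG2 cells treated with 50, 100 or 200 nM compound or DMSO vehicle for 24 or 48 h at 37 °C. Labeled with annexin-V-FITC and PI and analyzed by flow cytometry. Cells classified as early apoptotic (annexin-V+/PI−), late apoptotic (annexin-V+/PI+) or necrotic (annexin-V−/PI+).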

HepG2 [2] = test: Induction of apoptosis in human HepG2 cells assessed as viable cells at 50 nM after 48 hrs by annexin-V-FITC and propidium iodide staining based flow cytometry (reference value: 93.2%); format: functional; conditions: HepG2, 48 h, read-out: Activity

Molecule COc1ccc(/C=C/C(=O)c2ccc(OC)c3c2OC(C)(C)C=C3)cc1N has an Activity (HepG2 [1]) of 20.14% and a viability at 0.05 µM (HepG2 [2]) of 66.1%.

— ChEMBL document CHEMBL3351994, “Synthesis and biological evaluation of novel millepachine derivatives as a new class of tubulin polymerization inhibitors” (J Med Chem, 2014)
